# Test results published in ChEMBL document CHEMBL1127053, “3,4-Dimethyl-4-(3-hydroxyphenyl)piperidines: opioid antagonists with potent anorectant activity” (J Med Chem, 1993).
# Legend:
# Rattus norvegicus = assay: Tested for concentration required to reduce the food consumption by 20 % subcutaneously; assay type: functional; conditions: Rattus norvegicus, sc; read-out: ED50
# In short: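 Obese Zucker rats, 3-4 months old, trained to eat only 8 am-4 pm. Groups of 4 (2 male, 2 female), with one saline control group daily. Compound in saline with 10% DMSO, given sc on 3 consecutive days, typical doses 5.0-0.08 mg/kg (0.02-20 in some cases). Intake measured over the first 4 h. ED20 from regression of the linear portion of the dose-response curve.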
# [1] = target: Kappa-type opioid receptor (Mus musculus) (UniProt P33534); assay: Antagonist activity towards U50 488 induced kappa opioid receptor by mouse writhing assay at 2.5 mg/kg subcutaneously; assay type: functional, organism-based; set-up: dose 2.5 mg/kg
# In short: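 Mouse acetic acid writhing: 0.6% acetic acid ip, writhes counted for 10 min starting 5 min after injection. 5 mice/point, ≥5 doses varied 2-fold, each mouse used once. AD50 = antagonist dose reducing agonist-induced writhing inhibition to 50%.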
# [2] = target: T1, Adrenergic receptor alpha-2 (Rattus norvegicus, UniProt P22086+P19328+P22909); assay: Tested for affinity against alpha-2-adrenergic using [3H]clonidine in rat brain; assay type: tissue-based
# T1 sequence (P22086 whole entry): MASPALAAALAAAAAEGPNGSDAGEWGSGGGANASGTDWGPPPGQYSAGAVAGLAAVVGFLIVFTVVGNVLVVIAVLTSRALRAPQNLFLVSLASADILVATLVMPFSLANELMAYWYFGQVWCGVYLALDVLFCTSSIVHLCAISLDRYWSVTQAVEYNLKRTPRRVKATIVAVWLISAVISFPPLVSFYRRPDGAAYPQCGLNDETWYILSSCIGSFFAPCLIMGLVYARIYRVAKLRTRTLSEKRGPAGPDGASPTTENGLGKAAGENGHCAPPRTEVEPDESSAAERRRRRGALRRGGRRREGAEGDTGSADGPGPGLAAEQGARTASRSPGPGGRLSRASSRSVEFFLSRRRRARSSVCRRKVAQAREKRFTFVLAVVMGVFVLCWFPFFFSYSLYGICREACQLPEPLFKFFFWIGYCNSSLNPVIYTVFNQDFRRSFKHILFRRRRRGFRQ
# T1 sequence (P19328 whole entry): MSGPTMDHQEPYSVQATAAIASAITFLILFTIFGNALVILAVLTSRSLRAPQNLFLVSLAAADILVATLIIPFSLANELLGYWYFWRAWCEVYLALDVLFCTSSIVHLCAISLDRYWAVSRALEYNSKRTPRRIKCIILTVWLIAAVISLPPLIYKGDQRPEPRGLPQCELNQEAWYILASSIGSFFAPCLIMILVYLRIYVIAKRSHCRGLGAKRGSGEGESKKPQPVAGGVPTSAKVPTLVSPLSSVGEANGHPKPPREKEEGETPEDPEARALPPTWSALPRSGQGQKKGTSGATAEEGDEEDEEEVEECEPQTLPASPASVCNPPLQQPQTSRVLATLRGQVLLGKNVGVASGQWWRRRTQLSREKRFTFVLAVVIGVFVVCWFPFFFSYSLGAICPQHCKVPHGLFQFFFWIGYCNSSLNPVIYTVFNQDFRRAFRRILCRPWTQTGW
# T1 sequence (P22909 whole entry): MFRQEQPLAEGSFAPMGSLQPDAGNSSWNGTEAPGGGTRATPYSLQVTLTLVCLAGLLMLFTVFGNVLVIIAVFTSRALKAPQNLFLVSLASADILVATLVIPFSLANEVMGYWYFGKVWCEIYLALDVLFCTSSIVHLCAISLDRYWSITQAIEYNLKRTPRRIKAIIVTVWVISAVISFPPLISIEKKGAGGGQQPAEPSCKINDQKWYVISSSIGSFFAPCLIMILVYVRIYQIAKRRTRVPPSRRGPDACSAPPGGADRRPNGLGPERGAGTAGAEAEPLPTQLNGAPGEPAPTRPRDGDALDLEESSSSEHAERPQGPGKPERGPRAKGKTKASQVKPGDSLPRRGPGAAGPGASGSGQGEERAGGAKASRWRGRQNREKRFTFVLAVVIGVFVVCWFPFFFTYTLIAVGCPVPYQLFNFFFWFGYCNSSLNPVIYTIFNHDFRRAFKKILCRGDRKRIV
# In short: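 Radioligand binding in cortical membranes from male Sprague-Dawley rats (110-150 g). Ligands: [3H]serotonin for 5-HT1, [3H]QNB for muscarinic, [3H]WB4101 for α1, [3H]clonidine for α2, [3H]dihydroalprenolol for β-adrenergic.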
# Kappa-type opioid receptor (Mus musculus), sequence (P33534 whole entry): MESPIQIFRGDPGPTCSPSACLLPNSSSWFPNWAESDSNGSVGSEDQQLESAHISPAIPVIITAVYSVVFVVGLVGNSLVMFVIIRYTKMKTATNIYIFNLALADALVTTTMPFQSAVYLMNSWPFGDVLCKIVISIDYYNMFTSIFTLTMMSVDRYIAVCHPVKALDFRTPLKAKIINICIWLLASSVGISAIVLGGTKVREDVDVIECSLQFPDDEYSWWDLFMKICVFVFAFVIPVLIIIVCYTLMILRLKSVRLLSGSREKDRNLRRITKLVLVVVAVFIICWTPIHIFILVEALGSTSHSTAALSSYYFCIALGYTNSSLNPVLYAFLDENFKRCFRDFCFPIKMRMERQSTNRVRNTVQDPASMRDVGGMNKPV
structure (smiles),measurement,setting,value
C[C@H]1CN(CC[C@H](O)C2CCCCC2)CC[C@@]1(C)c1cccc(O)c1,ED50,Rattus norvegicus,0.04 mg/kg
same,AD50,[1],0.05 mg/kg
same,IC50,[2],> 5 µM
